# Screening results as filed in PubChem BioAssay.
# Only some compounds are listed: those with a hit (about 2.1% of all), similar ones and a draw of the others.
# APJ agonist – agonists of human apelin receptor APJ, primary screen, CHO-K1 cells, PathHunter beta-arrestin, luminescence; 0.11% of 330,000 active; 0% DMSO wells, 100% apelin; AID 2520, 2010; activation, % at 20 µM;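 active means activation more than six SD over the plate average, tested at 20 µM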;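 further: 0% = DMSO alone and 100% = apelin-13 at 10 nM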
#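 Incubation: overnight seeding, 90 min compound at 25 °C, 1 h detection; test system: PathHunter CHO-K1 APJ (AGTRL-1) beta-arrestin reporter cells; amount: 1000 cells/well; doses: one dose, 20 µM compound, 1% DMSO; measured by: beta-gal luminescence; measure: agonist-driven arrestin binding to APJ; benchmarks: negative DMSO alone, positive Apelin-13 at 10 nM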
# CXCR6 block – CXCR6 receptor inhibitors, primary screen, cell-based, beta-arrestin, luminescence, CHO-K1 PathHunter, 1536-well; C-X-C chemokine receptor type 6 (Homo sapiens), O00574; inhibition, % at 20 µM; 0.36% of 360,000 active; in the data active means inhibition above about 34%, passing the limit was not always enough;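 further: antagonist mode with CXCL16 agonist at 10 nM final; 0% = 10 nM CXCL16 with DMSO and 100% = unstimulated wells without agonist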
# CCR6 antag – CCR6 receptor antagonists, primary screen, cell-based, CHO-K1, luminescence, beta-arrestin, uHTS | C-C chemokine receptor type 6 (Homo sapiens), P51684 | CHO-K1 CCR6 PathHunter beta-arrestin, CCL20-stimulated | inhibition, % at 20 µM | 0.49% of 340,000 active | AID 493098, 2011;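 active means compounds whose inhibition of the agonist-driven luminescence signal at 20 µM reaches about 50%, limit read from the data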;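 further: cells stimulated with CCL20 at 14 nM final; plate controls were DMSO with CCL20 for no effect and DMSO without agonist for full effect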
# Target sequence (P51684 whole entry, looked up): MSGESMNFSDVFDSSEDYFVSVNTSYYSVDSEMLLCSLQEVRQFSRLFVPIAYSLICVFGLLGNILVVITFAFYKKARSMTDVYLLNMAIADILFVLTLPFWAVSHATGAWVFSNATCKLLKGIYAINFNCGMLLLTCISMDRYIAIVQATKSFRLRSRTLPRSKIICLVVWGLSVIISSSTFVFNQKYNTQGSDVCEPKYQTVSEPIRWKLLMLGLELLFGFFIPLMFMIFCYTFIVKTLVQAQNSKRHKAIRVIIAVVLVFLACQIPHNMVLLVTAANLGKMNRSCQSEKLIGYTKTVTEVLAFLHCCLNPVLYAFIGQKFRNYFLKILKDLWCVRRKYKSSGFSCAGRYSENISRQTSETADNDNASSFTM
# EBI2 block – EBI2 receptor antagonists, beta-arrestin recruitment, primary screen, cell-based, luminescence, 7a,25-OHC stimulation, uHTS | G-protein coupled receptor 183 (Homo sapiens), P32249 | 7a,25-OHC stimulated | inhibition, % at 5 µM | 0.81% of 360,000 active; in the data active means inhibition above about 38%;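 further: enzyme fragment complementation signal reports receptor beta-arrestin coupling in cells; 0% = agonist plus DMSO wells and 100% = wells without agonist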
# APJ antagonist – antagonists of human apelin receptor APJ, primary screen, CHO-K1 cells, beta-arrestin complementation, luminescence | AID 2521, 2010 | 0.32% of 330,000 active | inhibition, % at 20 µM | P35414;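 active means inhibition above about 40% at 20 µM, limit read from the data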;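 further: cells challenged with 10 nM apelin-13 agonist together with compound; plate controls were apelin-13 plus DMSO wells for no effect and DMSO wells lacking apelin-13 for full effect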
# HTR2A ag – mouse Htr2a agonists via beta-arrestin recruitment, primary screen, cell-based, luminescence; CHO-K1 mHTR2A beta-arrestin complementation; percent of 30 µM serotonin response; activation, % at 7.6 µM; 0.66% of 360,000 active; AID 624169, 2012;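 active means activation above a run cutoff, the mean activation of all tested compounds plus 3 SD, cut at about 14% in these data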;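 further: 0% = plate median of compound wells and 100% = 30 µM serotonin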
# Active calls of the source: *; x = no result shown.
SMILES,APJ agonist,CXCR6 block,CCR6 antag,EBI2 block,APJ antagonist,HTR2A ag
C=C(CN(C)C)C(=O)c1ccc2c(c1)OCO2,x,91*,109*,34,x,-2
CCCCNc1cc(=O)n(C)c(=O)n1C,-4,4,-4,-6,3,15*
Cc1c(C#N)c(O)n(C)c(=O)c1N=Nc1ccc(S(N)(=O)=O)cc1,x,25,52*,2,x,-1
O=[N+]([O-])c1ccc2[nH]c(O)c(N=NC(=S)Nc3cccnc3)c2c1,-4,42*,70*,30,34,0
COc1ccc(Cn2c(C3CC3)nc3ccc(NC(C)=O)cc3c2=O)cc1,-2,0,8,0,8,-9
Cc1c(C(=O)Nc2nccs2)sc2nc(-c3cccs3)cc(C(F)(F)F)c12,-6,33,53*,-13,29,-2
Fc1cccc(Cl)c1/C=N/Nc1ccccn1,-3,-3,0,-9,10,3
O=C(Oc1ccccc1/C=C\C(=O)c1cc2ccccc2o1)c1ccccc1,-1,19,37,48*,-22,-3
CCOC(=O)Cn1c(=NC(=O)c2ccc([N+](=O)[O-])s2)sc2ccccc21,2,8,54*,7,-64,2
O=C(Nc1ccccc1)N1CCc2ccccc21,-1,1,-24,-6,4,0
Nc1c(C(=O)NC2CC2)sc2nc3c(c(-c4ccco4)c12)CC/C3=C/c1ccco1,x,24,51*,-12,x,5
CN(c1ccc(F)cc1)S(=O)(=O)c1ccc(Cl)c(C(=O)NCC2(N3CCOCC3)CCCCC2)c1,x,5,18,17,x,-1
COc1cccc(-c2cc(NC=O)c3ncc(-c4ccc(C(C)=O)cc4)n3c2)c1,x,4,x,23,x,-1
CCOC(=O)Cn1c(=NC(=O)C2COc3ccccc3O2)sc2cc(S(N)(=O)=O)ccc21 (stereo not drawn),1,10,8,0,5,-1
CC(=NNc1nc2ccccc2s1)c1ccncn1,x,45*,54*,55*,x,-1
O=C(Nc1ccccc1N1CCOCC1)c1ccccc1[N+](=O)[O-],0,3,16,1,-25,0
O=C(NC(=S)Nc1ccccc1Cl)c1cncc(Br)c1,-4,34,52*,-4,17,2
Cn1c(N)c(C(=O)c2cc(-c3ccccn3)nc3ccccc23)c(=O)[nH]c1=O,4,4,-1,-1,56*,-5
CC1(C2CCC3C4CCC5CC6(CCC5(C)C4C(=O)CC32C)OCCO6)OCCO1 (stereo not drawn),x,2,5,-2,x,2
CCN(CC)c1ccc2c(Cl)c(Br)c(=O)oc2c1,-2,34,46,54*,31,-5
CN(CCC(=O)c1ccccc1)CCC(=O)c1ccccc1,-3,-2,16,-7,-6,-7
COc1ccc(NC2=CC(c3ccc(OC)c(OC)c3)N(c3ccc(OC)cc3)C2=O)cc1 (stereo not drawn),-3,-4,11,14,1,2
Cc1nnc(SC(C)C(=O)NC2CCCCC2)[nH]c1=O (stereo not drawn),x,-1,14,-1,x,5
COc1cccc(CN2CCNC(=O)C2CC(=O)O)c1OC (stereo not drawn),-3,1,-7,-9,2,14*
CCOC(=O)c1c(NC(=O)CC)sc(C(=O)NC2CCCC2)c1C,-2,-2,4,-13,-20,4
SMILES,APJ agonist,CXCR6 block,CCR6 antag,EBI2 block,APJ antagonist,HTR2A ag
COc1cccc(/C=C/C(=O)OCC(=O)c2ccc(Br)cc2)c1,x,-2,x,-4,x,0
COc1ccc(/C=C2\C(=O)ON=C2c2ccccc2)cc1,2,-6,-12,-7,-1,8
Cc1ccc(CNC(=O)c2ccc(Cn3cc(-c4ccc(C)cc4)nc3-c3ccncc3)cc2)cc1,2,-3,4,71*,-3,-6
O=C(Oc1ccc[nH]c1=O)c1ccccc1,x,-2,x,-2,x,2
C=C(CN(C)C)C(=O)c1ccc(C)cc1C,x,88*,108*,10,x,-9
O=P(NC1CCCCC1)(c1ccccc1)c1ccccc1,x,-1,6,1,x,-5
Cc1cc(C)nc(N2N=C(c3ccccc3)CC2=O)n1,-1,10,15,0,10,-2
N#CC1=C(N)C2=CCCC[C@H]2[C@H](c2ccc(Br)cc2)C1(C#N)C#N,x,46*,68*,35,x,-1
CN(C)S(=O)(=O)c1ccc(Cl)c(NC(=O)CN2C(=O)NC3(CCc4ccccc43)C2=O)c1 (stereo not drawn),-5,-6,5,-1,-1,0
CCOC(=O)N1CCC(NC(=O)CCCN2C(=O)CSc3ncccc32)CC1,-5,1,-2,5,11,-1
COc1ccc(NC(=S)NC(NC(=O)c2ccc(Cl)cc2Cl)C(Cl)(Cl)Cl)c([N+](=O)[O-])c1 (stereo not drawn),-5,33*,36,7,10,-4
CCOc1ccc(N=C2C(=O)N(CN3CCOCC3)c3ccccc32)cc1,-11,19,59*,-12,38,0
Cc1ccc(/C(CSc2nccn2-c2ncc(C(F)(F)F)cc2Cl)=N\O)cc1,-4,-4,-8,12,17,2
CC(CCc1ccccc1)NC(=S)NC(=O)c1ccco1 (stereo not drawn),-3,12,0,1,0,3
O=C(ONc1ccc(N=NC(=O)c2ccccc2O)cc1)c1ccccc1,-7,34,56*,7,34,2
COc1ccc(S(=O)(=O)NC(C)C(=O)Nc2ccc3c(c2)OCO3)cc1OC (stereo not drawn),-1,-3,8,-5,7,-2
COc1ccccc1NC(=O)COC(=O)COc1cccc2c1OC(C)(C)C2,3,-6,-4,-4,26,0
CC(C)SC1=NC(C)(C)C=C(/C=C/c2ccc(Cl)cc2Cl)N1,-9,14,51*,6,1,2
CC(CCC(C)C(C)(C)C)[C@@H]1CC[C@H]2C3C[C@H](OS(O)(=S)=S)[C@H]4C[C@H](OS(O)(=S)=S)[C@@H](OS(O)(=S)=S)C[C@]4(C)[C@H]3CC[C@]12C (stereo partly drawn) (tested in a mixture with another compound),6,20,57*,-12,10,14
Cc1ccc(-n2sc3ccccc3c2=O)cc1S(=O)(=O)N1CCCCC1,2,20,55*,43,-12,17*
S=C(NNc1ccnc2cc(Cl)ccc12)Nc1ccc(Cl)cc1Cl,5,18,54*,6,8,-10
O=C(NC(=S)N(CCCCO)C1CCCCC1)c1sc2ccccc2c1Cl,-5,18,67*,4,31,3
O=C(C[C@@H]1CC[C@H](NS(=O)(=O)c2ccccc2F)[C@@H](CO)O1)NCCCN1CCOCC1,x,x,x,1,x,-3
Cc1[nH]n(-c2ccccc2)c(=O)c1/C=N/N1C(=O)c2ccc3c4c(ccc(c24)C1=O)CC3,3,38*,x,2,-12,1
